Published values gathered from unrelated publications.
Each line is one published result; the experiments were not run side by side.
Target: Serine/threonine-protein kinase 33 (STK33, Homo sapiens, UniProt Q9BYT3)

The remaining binding of `Cc1cnn2ncc(-c3ccnc(N(C)C)n3)c2c1` is reported as 100% (binding; 1 µM).
`O=C(NCc1ncc(C(F)(F)F)cc1Cl)c1ccc2c(c1)C1(CCS(=O)(=O)CC1)[C@H](C1CC1)N2S(=O)(=O)c1ccc(F)cc1` has a remaining binding of 100% (cell-free assay; competition with immobilised ligand; 1 µM).
`N[C@@H]1CCN(c2nccc(-c3cnn4ncccc34)n2)C1` has a remaining binding of 100% (binding; 1 µM).
`O=C(c1ccc(Nc2ncc(Cl)c(-c3cc4ccccc4s3)n2)cc1)N1CCC(N2CCCC2)CC1` gave a remaining binding of 38% (binding; competition with immobilised ligand; 1 µM).
The remaining binding of `C[C@@H](c1cccc(C#N)c1)n1cc(Cl)cc(C(N)=O)c1=N` is reported as 100% (cell-free assay; competition with immobilised ligand; 1 µM).
For `C=CC(=O)N1CCC(C(=O)NCC(=O)N2CCN(c3nc(-c4cnc(N)nc4C(F)F)nc(N4CCOCC4)n3)CC2)CC1`, the remaining binding was 100% (binding; competition with immobilised ligand; 1 µM).
With `CC1=C(C#N)[C@@H](c2ccc3[nH]nc(C)c3c2)C(C#N)=C(c2ccc(Cl)cc2)N1` the remaining binding was 90.9% (cell-free assay; competition with immobilised ligand; 1 µM).
`CNC(=O)c1ccccc1Nc1cc(Nc2ccc(N3CCOCC3)cc2OC)ncc1C(F)(F)F` gave a remaining binding of < 10% (binding; competition with immobilised ligand; 1 µM).
`CN(C)c1nccc(-c2cnn3ncccc23)n1` has a remaining binding of 75% (binding; 1 µM).
For `COc1ncc2cc3ccccc3nc2c1C#N`, the remaining binding was 91% (cell-free assay; competition with immobilised ligand; 5 µM).
With `O=C(c1ccc(Nc2nccc(-c3cc4ccccc4s3)n2)cc1)N1CCC(N2CCCC2)CC1` the remaining binding was 100% (binding; competition with immobilised ligand; 1 µM).
`O=C(Nc1c[nH]nc1C(=O)NC1CCNCC1)c1cc(F)cc(F)c1` has a remaining binding of 100% (binding; competition with immobilised ligand; 1 µM).
The remaining binding of `O=C(NCCCN1CCOCC1)c1ccc(Nc2ncc(Cl)c(-c3ccc(Cl)s3)n2)cc1` is reported as 68% (binding; competition with immobilised ligand; 1 µM).
For `CN(CCCC(F)(F)F)c1nccc(-c2cnn3ncccc23)n1`, the remaining binding was 100% (binding; 1 µM).
The remaining binding of `CC(=O)N1CCC(c2ccc(C(=O)NC3=NCCN3)cc2C(F)(F)F)CC1` is reported as 100% (cell-free assay; competition with immobilised ligand; 1 µM).
For `C[C@@H](c1ccc(-n2cnc3c(N)ncnc32)cc1)N1CCc2nn(C)c(Cc3ccccc3)c2C1=O`, the remaining binding was 100% (binding; competition with immobilised ligand; 0.1 µM).
`CN([C@@H]1CCc2c(CC(=O)O)c3ccccc3n2C1)S(=O)(=O)c1ccc(F)cc1` gave a remaining binding of 100% (cell-free assay; competition with immobilised ligand; 1 µM).
`COc1cnc(Nc2cccc(S(N)(=O)=O)c2)nc1N1CCN(c2ccccc2)C(=O)C1` has a remaining binding of 93% (binding; competition with immobilised ligand; 1 µM).
The remaining binding of `C[C@@H]1CCN(c2nccc(-c3cnn4ncccc34)n2)C1` is reported as 88% (binding; 1 µM).
For `c1cncc(-c2cccc(Nc3nccc(NC4CCCCC4)n3)c2)c1`, the remaining binding was 44% (binding; competition with immobilised ligand; 10 µM).
The remaining binding of `CN(c1nccc(-c2cnn3ncccc23)n1)C1CC1` is reported as 100% (binding; 1 µM).
For `O=C(O)c1cc(-c2ccc(C3CCNCC3)cc2)c2ccc(-c3ccc(C(F)(F)F)cc3)cc2c1`, the remaining binding was 100% (cell-free assay; competition with immobilised ligand; 1 µM).
